ChEMBL document CHEMBL3616458, “Synthesis of chiral ND-322, ND-364 and ND-364 derivatives as selective inhibitors of human gelatinase” (Bioorg Med Chem, 2015)
Active and inactive are the calls of the source. The rule behind the calls is not given here.

Assays:
[1] = molecular target: T1, Matrix metalloproteinase-9 (Homo sapiens, UniProt P14780); assay: Inhibition of human full length MMP9 using Mca-Pro-Leu-Gly-Leu-Dap(Dnp)-Ala-Arg-NH2 as substrate at 10 uM incubated for 2 hrs prior to testing measured for 15 mins by fluorometric analysis relative to control
T1 sequence (P14780 whole entry): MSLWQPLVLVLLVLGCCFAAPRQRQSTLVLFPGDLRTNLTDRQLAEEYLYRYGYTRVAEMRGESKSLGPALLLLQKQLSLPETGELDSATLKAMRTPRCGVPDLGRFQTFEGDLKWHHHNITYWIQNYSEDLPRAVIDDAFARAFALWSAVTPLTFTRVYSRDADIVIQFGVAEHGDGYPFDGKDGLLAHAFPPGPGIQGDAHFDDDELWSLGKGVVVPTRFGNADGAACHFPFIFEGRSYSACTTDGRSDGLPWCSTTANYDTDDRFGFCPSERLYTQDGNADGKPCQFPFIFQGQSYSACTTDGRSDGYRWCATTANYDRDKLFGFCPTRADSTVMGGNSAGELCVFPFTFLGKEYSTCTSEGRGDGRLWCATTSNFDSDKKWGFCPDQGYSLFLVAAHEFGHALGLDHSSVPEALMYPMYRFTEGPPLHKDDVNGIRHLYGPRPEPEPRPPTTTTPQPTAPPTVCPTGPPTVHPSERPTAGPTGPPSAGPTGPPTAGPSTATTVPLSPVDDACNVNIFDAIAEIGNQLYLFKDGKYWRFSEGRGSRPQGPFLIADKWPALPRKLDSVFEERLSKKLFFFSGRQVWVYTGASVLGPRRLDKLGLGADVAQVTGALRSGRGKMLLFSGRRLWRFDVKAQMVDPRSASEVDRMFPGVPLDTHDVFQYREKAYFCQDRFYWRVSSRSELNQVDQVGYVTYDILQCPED
Procedure, shortened: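 MMP9 (3 nM) preincubated 2 h with inhibitor. Substrate hydrolysis was then followed for 15 min, ex 328/em 393 nm, in 50 mM HEPES pH 7.5, 150 mM NaCl, 5 mM CaCl2, 0.01% Brij-35 and 1% DMSO. Single-concentration screen gave % inhibition. […] Both were means of three experiments.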

[2] = molecular target: T2, Aminopeptidase N (Sus scrofa) (UniProt P15145); assay: Inhibition of porcine kidney microsomal APN using L-Leu-para-nitroanilide as substrate at 10 uM incubated for 2 hrs prior to substrate addition measured after 30 mins by plate reader analysis relative to control
T2 sequence (whole entry): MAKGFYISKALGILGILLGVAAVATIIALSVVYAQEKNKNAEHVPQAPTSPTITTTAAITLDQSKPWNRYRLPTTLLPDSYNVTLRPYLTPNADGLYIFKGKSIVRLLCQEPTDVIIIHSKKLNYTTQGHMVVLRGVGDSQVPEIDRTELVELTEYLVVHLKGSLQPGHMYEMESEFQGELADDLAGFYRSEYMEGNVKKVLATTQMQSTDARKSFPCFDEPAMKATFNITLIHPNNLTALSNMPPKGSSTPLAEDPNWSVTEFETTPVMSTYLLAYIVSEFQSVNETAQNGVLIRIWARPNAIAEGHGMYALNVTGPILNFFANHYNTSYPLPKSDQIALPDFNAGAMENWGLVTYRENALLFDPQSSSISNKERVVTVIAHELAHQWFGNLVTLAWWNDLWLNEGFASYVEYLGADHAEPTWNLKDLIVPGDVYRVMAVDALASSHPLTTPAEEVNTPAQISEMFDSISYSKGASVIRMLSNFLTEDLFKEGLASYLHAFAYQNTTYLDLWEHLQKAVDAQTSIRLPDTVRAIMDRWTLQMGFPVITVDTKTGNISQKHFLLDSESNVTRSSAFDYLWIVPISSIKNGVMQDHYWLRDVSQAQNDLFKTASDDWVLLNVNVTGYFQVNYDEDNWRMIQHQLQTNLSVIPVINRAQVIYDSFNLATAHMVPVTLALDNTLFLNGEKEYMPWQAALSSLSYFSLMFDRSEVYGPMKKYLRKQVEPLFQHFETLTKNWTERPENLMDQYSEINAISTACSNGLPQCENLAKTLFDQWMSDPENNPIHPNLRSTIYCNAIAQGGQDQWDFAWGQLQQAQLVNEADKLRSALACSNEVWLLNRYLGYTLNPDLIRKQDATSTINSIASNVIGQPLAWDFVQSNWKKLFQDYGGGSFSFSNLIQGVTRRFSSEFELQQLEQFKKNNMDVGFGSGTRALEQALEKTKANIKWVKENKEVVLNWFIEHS
Procedure, shortened: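 Porcine kidney microsomal aminopeptidase and inhibitors in 50 mM PBS pH 7.2, preincubated 2 h at 37 °C. L-Leu-p-nitroanilide substrate then added and incubated 30 min at 37 °C. Hydrolysis followed as absorbance change at 405 nm. Single-concentration % inhibition, mean of three experiments.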

[3] = molecular target: Histone deacetylase (HDAC1 and HDAC2) (Homo sapiens) (UniProt Q13547+Q92769); assay: Inhibition of HDAC1/2 in human HeLa cells using Boc-Lys (acetyl)-AMC as substrate at 10 uM incubated for 2 hrs prior to substrate addition measured after 30 mins by fluorescence assay relative to control; type: cell-based
Histone deacetylase (HDAC1 and HDAC2) (Homo sapiens), sequence (Q13547 whole entry, looked up): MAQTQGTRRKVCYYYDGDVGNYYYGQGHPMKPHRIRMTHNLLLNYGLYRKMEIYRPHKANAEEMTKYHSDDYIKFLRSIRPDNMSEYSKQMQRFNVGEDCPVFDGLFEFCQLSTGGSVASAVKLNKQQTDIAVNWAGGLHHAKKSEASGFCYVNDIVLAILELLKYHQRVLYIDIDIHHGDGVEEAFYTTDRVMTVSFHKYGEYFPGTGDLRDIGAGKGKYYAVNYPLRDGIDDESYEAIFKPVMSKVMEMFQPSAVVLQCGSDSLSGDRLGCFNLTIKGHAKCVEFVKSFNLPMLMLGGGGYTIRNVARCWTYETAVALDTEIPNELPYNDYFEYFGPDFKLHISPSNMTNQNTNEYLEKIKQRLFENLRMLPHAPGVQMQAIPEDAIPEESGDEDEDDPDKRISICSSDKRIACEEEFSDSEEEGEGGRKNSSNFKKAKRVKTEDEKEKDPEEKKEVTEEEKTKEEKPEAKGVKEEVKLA
Histone deacetylase (HDAC1 and HDAC2) (Homo sapiens), sequence (Q92769 whole entry, looked up): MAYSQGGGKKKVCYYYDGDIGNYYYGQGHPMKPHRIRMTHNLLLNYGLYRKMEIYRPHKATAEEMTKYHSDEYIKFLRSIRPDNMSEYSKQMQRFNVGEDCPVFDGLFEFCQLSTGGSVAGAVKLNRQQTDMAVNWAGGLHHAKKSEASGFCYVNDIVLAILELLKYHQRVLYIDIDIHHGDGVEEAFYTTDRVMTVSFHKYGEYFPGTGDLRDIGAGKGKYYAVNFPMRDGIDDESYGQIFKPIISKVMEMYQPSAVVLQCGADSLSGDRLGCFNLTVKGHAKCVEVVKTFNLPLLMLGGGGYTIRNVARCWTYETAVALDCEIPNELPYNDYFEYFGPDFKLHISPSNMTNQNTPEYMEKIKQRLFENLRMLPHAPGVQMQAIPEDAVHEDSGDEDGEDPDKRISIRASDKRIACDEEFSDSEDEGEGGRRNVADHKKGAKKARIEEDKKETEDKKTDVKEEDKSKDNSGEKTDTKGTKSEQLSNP
Procedure, shortened: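 HeLa nuclear extract (mainly HDAC1 and HDAC2) as enzyme source in 15 mM Tris–HCl pH 8.0 at 37 °C. Enzyme added to compound solutions, then Boc-Lys(acetyl)-AMC substrate and a further 30 min incubation. Developer containing trypsin and TSA added; fluorescence read 20 min later at 390/460 nm. Single-concentration % inhibition, mean of three experiments.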

[4] = molecular target: 72 kDa type IV collagenase (Homo sapiens, UniProt P08253); assay: Inhibition of human full length MMP2 using Mca-Pro-Leu-Gly-Leu-Dap(Dnp)-Ala-Arg-NH2 as substrate incubated for 2 hrs prior to testing measured for 15 mins by fluorometric analysis
72 kDa type IV collagenase, sequence (P08253 whole entry): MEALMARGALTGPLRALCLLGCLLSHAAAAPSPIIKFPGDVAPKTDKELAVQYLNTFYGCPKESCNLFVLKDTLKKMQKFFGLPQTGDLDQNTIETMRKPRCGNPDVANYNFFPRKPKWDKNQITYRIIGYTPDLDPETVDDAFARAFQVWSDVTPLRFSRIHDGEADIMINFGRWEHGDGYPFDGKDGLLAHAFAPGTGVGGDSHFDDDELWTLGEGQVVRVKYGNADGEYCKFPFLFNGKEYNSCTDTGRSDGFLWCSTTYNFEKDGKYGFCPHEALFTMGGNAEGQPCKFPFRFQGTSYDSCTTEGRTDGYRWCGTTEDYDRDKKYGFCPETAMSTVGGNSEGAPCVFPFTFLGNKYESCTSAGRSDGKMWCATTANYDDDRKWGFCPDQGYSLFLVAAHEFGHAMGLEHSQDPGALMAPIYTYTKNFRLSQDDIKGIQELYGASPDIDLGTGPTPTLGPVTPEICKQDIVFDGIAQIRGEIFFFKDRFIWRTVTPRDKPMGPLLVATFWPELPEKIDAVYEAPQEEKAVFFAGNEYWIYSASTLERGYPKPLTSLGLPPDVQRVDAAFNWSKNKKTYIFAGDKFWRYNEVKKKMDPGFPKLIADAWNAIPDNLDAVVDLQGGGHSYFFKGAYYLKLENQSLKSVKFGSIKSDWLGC

[5] = molecular target: T1, Matrix metalloproteinase-9; assay: Inhibition of human full length MMP9 using Mca-Pro-Leu-Gly-Leu-Dap(Dnp)-Ala-Arg-NH2 as substrate incubated for 2 hrs prior to testing measured for 15 mins by fluorometric analysis

Structure (SMILES)	inhibition [1]	inhibition [2]	inhibition [3]	IC50 [4]	IC50 [5]
CC(=O)Nc1ccc(Oc2ccc(S(=O)(=O)C[C@@H]3CS3)cc2)cc1	91.1%	inactive	inactive		
Nc1ccc(Oc2ccc(S(=O)(=O)C[C@@H]3CS3)cc2)cc1	98.3%	inactive	inactive		
COc1ccc(S(=O)(=O)N(CC(=O)NO)CC(C)C)cc1	100%			2 nM	5.9 nM
CC(=O)Nc1ccc(Oc2ccc(S(=O)(=O)CC3CS3)cc2)cc1 (racemic)	97.2%	inactive	inactive		
CC(=O)Nc1ccc(Oc2ccc([S+]([O-])C[C@H]3CS3)cc2)cc1 (single isomer, unassigned)	24.8%	inactive	inactive		
CC(=O)Nc1ccc(Oc2ccc([S@@+]([O-])C[C@H]3CS3)cc2)cc1	34.4%	inactive	inactive		
CC(=O)Nc1ccc(Oc2ccc([S@@+]([O-])C[C@@H]3CS3)cc2)cc1	23.7%	inactive	inactive		
CC(=O)Nc1ccc(Oc2ccc(S(=O)(=O)C[C@H]3CS3)cc2)cc1	96.2%	inactive	inactive		
Nc1ccc(Oc2ccc(S(=O)(=O)CC3CS3)cc2)cc1 (racemic)	96.7%	inactive	inactive		
CC(=O)Nc1ccc(Oc2ccc([S+]([O-])C[C@@H]3CS3)cc2)cc1 (single isomer, unassigned)	3.4%	inactive	inactive		
Nc1ccc(Oc2ccc(S(=O)(=O)C[C@H]3CS3)cc2)cc1	97.4%	inactive	inactive		
